Assay results reported in ChEMBL document CHEMBL1158120, “Cytotoxic oxygenated triterpenoid saponins from Symplocos chinensis” (J Nat Prod, 2006).

Tests used:
Type in all cases: functional, cell-based
HCT-8 = test: Cytotoxicity against human HCT8 cells by MTT assay
Method in brief: (§1)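 MTT read-out of tumour-cell viability. IC50 values in µM are reported as means of three independent experiments.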

Bel-7402 = test: Cytotoxicity against human Bel-7402 cells by MTT assay; method in brief: as §1
A549 = test: Cytotoxicity against human A549 cells by MTT assay; method in brief: as §1
A2780 = test: Cytotoxicity against human A2780 cells by MTT assay; method in brief: as §1
BGC-823 = test: Cytotoxicity against human BGC-823 cells by MTT assay; method in brief: as §1

Compound | IC50 (HCT-8) [µM] | IC50 (Bel-7402) [µM] | IC50 (A549) [µM] | IC50 (A2780) [µM] | IC50 (BGC-823) [µM]
CC(=O)O[C@@H]1[C@@H](O[C@@H]2O[C@H](CO)[C@@H](O)[C@H](O)[C@H]2O)[C@H](O[C@H]2CC[C@]3(C)[C@H]4CC=C5[C@@H]6CC(C)(C)[C@@H](OC(=O)/C=C(/C)CCC=C(C)C)[C@H](OC(=O)C(C)C)[C@]6(CO)[C@H](O)[C@H](O)[C@@]5(C)[C@]4(C)CC[C@H]3C2(C)C)O[C@H](C(=O)O)[C@H]1O[C@@H]1O[C@@H](CO)[C@H](O)[C@H]1O [SYMPLOCOSOSIDE L] | 1.7 | 2.7 | > 10 | 2.4 | > 10
CCCCOC(=O)[C@H]1O[C@@H](O[C@H]2CC[C@]3(C)[C@H]4CC=C5[C@@H]6CC(C)(C)[C@@H](OC(=O)/C=C(/C)CCC=C(C)C)[C@H](OC(=O)C(C)CC)[C@]6(CO)[C@H](O)[C@H](O)[C@@]5(C)[C@]4(C)CC[C@H]3C2(C)C)[C@H](O[C@@H]2O[C@H](CO)[C@@H](O)[C@H](O)[C@H]2O)[C@@H](O)[C@@H]1O[C@@H]1O[C@@H](CO)[C@H](O)[C@H]1O (stereo not given in full) [SYMPLOCOSOSIDE C] | 2.9 | 1.5 | > 10 | 1.3 | 4.3
CC(=O)O[C@@H]1[C@@H](O[C@@H]2O[C@H](CO)[C@@H](O)[C@H](O)[C@H]2O)[C@H](O[C@H]2CC[C@]3(C)[C@H]4CC=C5[C@@H]6CC(C)(C)[C@@H](OC(=O)/C=C(/C)CCC=C(C)C)[C@H](OC(=O)c7ccccc7)[C@]6(CO)[C@H](O)[C@H](O)[C@@]5(C)[C@]4(C)CC[C@H]3C2(C)C)O[C@H](C(=O)O)[C@H]1O[C@@H]1O[C@@H](CO)[C@H](O)[C@H]1O [SYMPLOCOSOSIDE J] | 2.1 | 1.7 | 3 | 1.4 | 1.8
CCC(C)C(=O)O[C@H]1[C@H](OC(=O)/C=C/c2ccccc2)C(C)(C)C[C@H]2C3=CC[C@@H]4[C@@]5(C)CC[C@H](O[C@@H]6O[C@H](CO)[C@@H](O[C@@H]7O[C@@H](CO)[C@H](O)[C@H]7O)[C@H](OC(C)=O)[C@H]6O[C@@H]6O[C@H](CO)[C@@H](O)[C@H](O)[C@H]6O)C(C)(C)[C@@H]5CC[C@@]4(C)[C@]3(C)[C@@H](O)[C@@H](O)[C@]21CO (stereo not given in full) [SYMPLOCOSOSIDE Y] | > 10 | > 10 | > 10 | 3.4 | > 10
CC(C)=CCC/C(C)=C\C(=O)O[C@H]1CC(C)(C)C[C@H]2C3=CC[C@@H]4[C@@]5(C)CC[C@H](O)C(C)(C)[C@@H]5CC[C@@]4(C)[C@]3(C)[C@@H](O)[C@@H](O)[C@@]12CO | > 10 | > 10 | > 10 | > 10 | > 10
